ChEMBL document CHEMBL4334439, “Discovery, Optimization, and Target Identification of Novel Potent Broad-Spectrum Antiviral Inhibitors” (J Med Chem, 2019)
The source made the active and inactive calls. No cut-off for these calls is given here.

How the values were obtained:
[1] = test system: Dengue virus; experiment: Antiviral activity against DENV infected in human Huh7.5.1 cells assessed as inhibition of viral replication measured after 3 days by qRT-PCR analysis; type: functional, organism-based; details: Huh-7.5.1, 72 h
Method in brief: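 Huh7.5.1 cells were infected with DENV II or ZIKV at MOI 0.1 and treated with compound. Viral RNA was quantified by qRT-PCR after 3 days. EC50 is 50% reduction of RNA level.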

[2] = organism: Homo sapiens; experiment: Potency index, ratio of teriflunomide IC50 to test compound IC50 for C-terminal 6-His tagged recombinant human DHODH N-terminal domain delta29 mutant expressed in Escherichia coli BL21(DE3)
Method in brief: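 DCIP assay: His6-Δ29 human DHODH at 10 nM final in 50 mM HEPES pH 7.7, 150 mM KCl, 0.1% Triton X-100, with 100 μM UQ0 and 120 μM DCIP, preincubated 5 min at RT. Reaction started with 500 μM dihydroorotate; A600 read every 30 s for 6 min.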

[3] = Selectivity index, ratio of CC50 for HEK293T cells to EC50 for HIV pseudotyped virions infected in HEK293T cells; type: toxicity, cell-based; details: human, read-out: Ratio CC50/EC50
Method in brief: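 HIV pseudovirus made from VSVG plus env-deficient pNL4-3.luc.R-E- in HEK293T cells and diluted to 0.2 ng p24/ml. Target HEK293T cells were given compound 15 min before infection and lysed 48 h post-infection. CC50 by 48 h WST-1 viability (OD450/OD630).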

[4] = test system: Hepatitis C virus; experiment: Antiviral activity against EGFP-fused HCV JFH-1 harboring K78E/E2-G451R/NS3-M260K/NS5A-T462I mutation infected in human Huh7.5.1 cells assessed as reduction in viral RNA level after 2 days in presence of daclatasvir by qRT-PCR analysis; type: functional, organism-based; details: Hepacivirus hominis
Method in brief: (§1)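 Huh7.5.1 cells at 1×10^4/well, grown overnight at 37 °C. HCVcc was mixed with serially diluted compound (top 30 or 6 μM), given alone or with the named drug, and added to the cells. Viral RNA was read by qRT-PCR after 2 days. EC50 is the concentration giving 50% RNA reduction.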

[5] = test system: Hepatitis C virus; experiment: Antiviral activity against EGFP-fused HCV JFH-1 harboring K78E/E2-G451R/NS3-M260K/NS5A-T462I mutation infected in human Huh7.5.1 cells assessed as combination index after 2 days in presence of IFNalpha by qRT-PCR analysis; type: functional, Hepacivirus hominis
Method in brief: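 In HCVcc-infected Huh7.5.1 cells (1×10^4/well, overnight, 37 °C), compound was given at various concentrations alone or with the named approved antiviral. After 2 days HCV RNA was quantified by qRT-PCR to derive the combination index.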

[6] = test system: Respiratory syncytial virus; experiment: Antiviral activity against RSV infected in African green monkey Vero cells assessed as inhibition of viral replication measured after 5 to 7 days by plaque formation assay; type: functional, organism-based; details: human respiratory syncytial virus
Method in brief: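 Vero cells at 2×10^4/well were cultured 18 h, then infected with RSV at 2000 TCID50/ml. Compound (0.01–20 µM) was added immediately. Viral amount was measured by plaque formation assay.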

[7] = target: T1, Ribose-phosphate pyrophosphokinase 1 (Homo sapiens) (UniProt P60891); experiment: Binding affinity to PRPS1 (unknown origin)
T1 sequence (whole entry): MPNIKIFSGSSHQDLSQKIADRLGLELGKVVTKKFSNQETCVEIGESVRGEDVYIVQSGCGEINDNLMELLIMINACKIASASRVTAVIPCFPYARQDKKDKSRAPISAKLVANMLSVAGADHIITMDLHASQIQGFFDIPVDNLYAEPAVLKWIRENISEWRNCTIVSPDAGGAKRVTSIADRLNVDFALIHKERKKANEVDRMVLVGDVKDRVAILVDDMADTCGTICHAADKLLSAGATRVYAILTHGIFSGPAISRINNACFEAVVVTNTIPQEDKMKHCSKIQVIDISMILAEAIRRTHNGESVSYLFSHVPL

[8] = test system: Chikungunya virus; experiment: Antiviral activity against CHIKV infected in African green monkey Vero cells assessed as reduction in viral titre measured at 36 hrs post infection; type: functional, organism-based
[9] = test system: Huh7.5.1; experiment: Cytotoxicity against human Huh7.5.1 cells infected with DENV assessed as decrease in cell viability after 48 hrs by WST1 assay; type: cell-based; details: Huh-7.5.1, 48 h
Method in brief: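 Cells at 1×10^4/well, cultured overnight at 37 °C, were incubated 48 h with serially diluted compound. Viability was read by WST-1 absorbance (OD450/OD630).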

[10] = test system: Hepatitis C virus; experiment: Antiviral activity against EGFP-fused HCV JFH-1 harboring K78E/E2-G451R/NS3-M260K/NS5A-T462I mutation infected in human Huh7.5.1 cells assessed as reduction in viral RNA level after 2 days in presence of ribavirin by qRT-PCR analysis; type: functional, organism-based; details: Hepacivirus hominis; method in brief: as §1

CCN(CC)c1ccc(Oc2ccc(-c3[nH]c4cccc(F)c4c(=O)c3C)cc2F)cc1
EC50 [1]: 7 nM | Ratio IC50 [2]: 4 | selectivity ratio [3]: > 96 | Activity [4]: Dose-dependent effect | CI [5]: >=10 - 50 | EC50 [6]: 60 nM | Activity [7]: inactive | EC50 [8]: 260 nM | EC50 [9]: > 2500 nM | Activity [10]: Dose-dependent effect
